Assay results reported in ChEMBL document CHEMBL4732112, “Synthesis and in vitro evaluation of novel spiroketopyrazoles as acetyl-CoA carboxylase inhibitors and potential antitumor agents” (Eur J Med Chem, 2021).
The source made the active and inactive calls. No cut-off for these calls is given here.

Tests used:
Acetyl-CoA carboxylase 1 [1] = molecular target: T1, Acetyl-CoA carboxylase 1 (Homo sapiens, UniProt Q13085); assay: Inhibition of recombinant human C-terminal His-tagged ACC1 (1 to 2383 residues) expressed in baculovirus infected Sf9 insect cells at 5 uM preincubated for 15 mins followed by substrate addition and measured after 60 mins by ADP-glo luminescence assay relative to control
HepG2 [2] = assay: Cell cycle arrest in human HepG2 cells assessed as accumulation at G2/M phase at 10 uM measured after 48 hrs by propidium iodide staining based flow cytometry (reference value: 13.58%); format: functional
Acetyl-CoA carboxylase 1 [3] = molecular target: T1, Acetyl-CoA carboxylase 1; assay: Inhibition of recombinant human C-terminal His-tagged ACC1 (1 to 2383 residues) expressed in baculovirus infected Sf9 insect cells preincubated for 15 mins followed by substrate addition and measured after 60 mins by ADP-glo luminescence assay
How it was run: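 Recombinant ACC1 in assay buffer preincubated with inhibitor in DMSO for 15 min at room temperature. Reaction started with substrate mixture and run 60 min at room temperature. Stopped with ADP-Glo reagent for 40 min, then detection reagent for 40 min to convert ADP to ATP, read by luminescence. Mean of two independent experiments.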

HepG2 [4] = assay: Induction of apoptosis in human HepG2 cells assessed as late apoptotic cells at 1 uM measured after 48 hrs by Annexin V-FITC/propidium iodide staining based flow cytometry (reference value: 0.19%); format: functional
How it was run: (§1)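 HepG2 cells incubated with the stated concentrations for 48 h, harvested, and stained with Annexin V-FITC and propidium iodide protected from light. Viable, early apoptotic, late apoptotic and necrotic fractions quantified by flow cytometry. Mean ± SD, n=3.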

HepG2 [5] = assay: Induction of apoptosis in human HepG2 cells assessed as increase in early apoptotic cells measured after 48 hrs by Annexin V-FITC/propidium iodide staining based flow cytometry; format: functional, cell-based; conditions: dose 1-10 µM; how it was run: as §1
A549 = assay: Antiproliferative activity against human A549 cells assessed as cell growth inhibition at 10 uM after 72 hrs by MTT assay relative to control; format: functional; conditions: read-out: GI
How it was run: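 Cells were DMEM/10% FBS cultures at 37 °C, 5% CO2, seeded at 3×10^3 per well and exposed for 72 h after 24 h attachment. Read-out was MTT with formazan in DMSO and absorbance at 550 nm, expressed as inhibition rate versus control.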

HepG2 [6] = assay: Induction of apoptosis in human HepG2 cells assessed as increase in Bax expression measured after 48 hrs by Western blot analysis; format: functional, cell-based; conditions: dose 1-10 µM
How it was run: (§2)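 Western blots for Bcl-2, Bax, cleaved caspase-3 and cleaved PARP in HepG2 cells after 48 h treatment (1, 5, 10 μM for PARP). Lysates cleared, protein quantified by BCA, run on SDS-PAGE to PVDF, blocked in 5% BSA, primary overnight at 4 °C, DyLight 800 secondary. Infrared scanning and densitometry normalized to β-actin. Mean ± SD, n=3.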

HepG2 [7] = assay: Cell cycle arrest in human HepG2 cells assessed as accumulation at S phase at 5 uM measured after 48 hrs by propidium iodide staining based flow cytometry (reference value: 30.18%); format: functional
HepG2 [8] = assay: Induction of apoptosis in human HepG2 cells assessed as nuclear fragmentation at 1 to 10 uM measured after 48 hrs by Hoechst 33258 staining based fluorescence microscopic analysis; format: functional, cell-based; conditions: dose 1-10 µM
How it was run: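 HepG2 cells exposed to varying concentrations for 48 h in 6-well plates. Stained with Hoechst 33258 in the dark for 20 min, then nuclear morphology inspected by fluorescence microscopy.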

HepG2 [9] = assay: Antiproliferative activity against human HepG2 cells assessed as cell growth inhibition after 72 hrs by MTT assay; format: functional, cell-based; conditions: HepG2, 72 h
How it was run: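 HepG2, A549 or MDA-MB-231 cells grown in DMEM with 10% FBS and penicillin/streptomycin at 37 °C, 5% CO2. Seeded at 3×10^3 per well, left 24 h, then exposed to a range of concentrations for 72 h. MTT added for 4 h, formazan dissolved in DMSO, absorbance read at 550 nm. Mean ± SD, n=3.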

HepG2 [10] = assay: Cell cycle arrest in human HepG2 cells assessed as accumulation at S phase at 1 uM measured after 48 hrs by propidium iodide staining based flow cytometry (reference value: 30.18%); format: functional
HepG2 [11] = assay: Antiproliferative activity against human HepG2 cells assessed as cell viability at 0.5 uM measured after 5 days by MTT assay relative to control; format: functional; conditions: HepG2, 120 h, time 5 day, read-out: Activity
How it was run: (§3)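 HepG2 treated with 0.5 μM plus 0, 10 or 25 μM palmitate for 1, 3 and 5 days. Palmitate was complexed with 5% fatty-acid-free BSA from a 5 mM solution, then diluted in serum-free DMEM to final concentration. Viability (% control) by MTT. Mean ± SD, n=3.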

HepG2 [12] = assay: Cell cycle arrest in human HepG2 cells assessed as accumulation at G0/G1 phase at 1 uM measured after 48 hrs by propidium iodide staining based flow cytometry (reference value: 56.24%); format: functional
HepG2 [13] = assay: Antiproliferative activity against human HepG2 cells assessed as combination index at 0.175 uM measured after 72 hrs in presence of 0.35 uM doxorubicin by MTT assay; format: functional
HepG2 [14] = assay: Cell cycle arrest in human HepG2 cells assessed as reduction in CDK4 expression at 10 uM measured after 48 hrs by Western blot analysis relative to control; format: functional; parameters: scale not given: the % may be the effect or the level left
How it was run: (§4)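 HepG2 cells treated for 48 h and lysed. Lysates cleared at 12000 rpm for 15 min and protein measured by BCA. Run on SDS-PAGE, transferred to PVDF, blocked in 5% BSA, primary antibody at 4 °C overnight, then DyLight 800 secondary. Infrared imaging and densitometry against β-actin. Mean ± SD, n=3.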

HepG2 [15] = assay: Cell cycle arrest in human HepG2 cells assessed as accumulation at G2/M phase at 5 uM measured after 48 hrs by propidium iodide staining based flow cytometry (reference value: 13.58%); format: functional
Acetyl-CoA carboxylase 1 [16] = molecular target: T1, Acetyl-CoA carboxylase 1; assay: Inhibition of ACC1 in human HepG2 cells assessed as reduction in intracellular triglyceride level at 10 uM measured after 48 hrs by GPO-PAP method relative to control; format: cell-based
How it was run: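 HepG2 cells plated and exposed to the compound at several concentrations for 48 h. Cells washed with PBS, lysed in 1% Triton X-100 and spun 12000 rpm, 4 °C, 15 min. Malonyl-CoA measured by ELISA kit and triglyceride by GPO-POP kit, each normalised to BCA protein. Reported relative to control, mean ± SD, n=3.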

HepG2 [17] = assay: Antiproliferative activity against human HepG2 cells assessed as cell viability at 0.5 uM measured after 5 days in presence of 10 uM palmitate by MTT assay relative to control; format: functional; conditions: HepG2, 120 h, time 5 day, read-out: Activity; how it was run: as §3
HepG2 [18] = assay: Induction of apoptosis in human HepG2 cells assessed as necrotic cells at 1 uM measured after 48 hrs by Annexin V-FITC/propidium iodide staining based flow cytometry (reference value: 0.22%); format: functional; how it was run: as §1
HepG2 [19] = assay: Induction of apoptosis in human HepG2 cells assessed as reduction in Bcl2 expression measured after 48 hrs by Western blot analysis; format: functional, cell-based; conditions: dose 1-10 µM; how it was run: as §2
HepG2 [20] = assay: Induction of apoptosis in human HepG2 cells assessed as late apoptotic cells at 10 uM measured after 48 hrs by Annexin V-FITC/propidium iodide staining based flow cytometry (reference value: 0.19%); format: functional; how it was run: as §1
HepG2 [21] = assay: Cell cycle arrest in human HepG2 cells assessed as reduction in cyclin D1 expression at 10 uM measured after 48 hrs by Western blot analysis relative to control; format: functional; parameters: scale not given: the % may be the effect or the level left; how it was run: as §4

## CC(C)(C)n1cc2c(n1)C(=O)CC1(CCN(C(=O)c3cc(-c4ccncc4)nc4ccccc34)CC1)O2
Acetyl-CoA carboxylase 1 [1]
  inhibition: 100%
HepG2 [2]
  Activity: 4.9%
Acetyl-CoA carboxylase 1 [3]
  IC50: 11.3 nM
HepG2 [4]
  Activity: 12.7%
HepG2 [5]
  Activity: Dose-dependent effect
A549
  inhibition of growth at 10 µM: 79.3%
HepG2 [6]
  Activity: Dose-dependent effect
HepG2 [7]
  Activity: 14.71%
HepG2 [8]
  Activity: Active
HepG2 [9]
  IC50: 380 nM
HepG2 [10]
  Activity: 21.46%
HepG2 [11]
  viability at 0.5 µM: 33.1%
HepG2 [12]
  Activity: 67.68%
HepG2 [13]
  CI: 0.737
HepG2 [14]
  Activity: 60.76%
HepG2 [15]
  Activity: 6.46%
Acetyl-CoA carboxylase 1 [16]
  inhibition: 36.7%
HepG2 [17]
  viability at 0.5 µM: 68.9%
HepG2 [18]
  Activity: 3.61%
HepG2 [19]
  Activity: Dose-dependent effect
HepG2 [20]
  Activity: 45.5%
HepG2 [21]
  Activity: 43.92%
